In test [1] the test system is A549. Briefly: Antitumor activity against human A549 cells assessed as growth inhibition at 10 uM relative to control. To be noted: read-out: GI. Type of test: functional. The method, boiled down:
(§1)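 After drug addition, plates were incubated 48 h at 37 °C under 5% CO2. Adherent cells were fixed with cold TCA (10% final, 60 min, 4 °C) and suspension cells with 16% final TCA. Staining used 0.4% SRB in 1% acetic acid, solubilized in 10 mM trizma, read at A515. Percent growth was calculated from time-zero, control and treated absorbances.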

For test [2], the system named is NCI-H460. Briefly: Antitumor activity against human NCI-H460 cells assessed as growth inhibition at 10 uM relative to control. Type of test: functional. To be noted: read-out: GI. The method, boiled down: as §1
Test [3] concerns SN12C. Description: Antitumor activity against human SN12C cells assessed as growth inhibition at 10 uM relative to control. Format: functional. To be noted: read-out: GI. A digest of the protocol: (§2)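 Drug exposure 48 h at 37 °C, 5% CO2. Adherent cells fixed with cold TCA (10% final), suspension cells with TCA (16% final). Stained with 0.4% SRB in 1% acetic acid, dissolved in 10 mM Tris, A515. Growth relative to time-zero and untreated control.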

Test [4] relates to UACC-62. Description: Antitumor activity against human UACC-62 cells assessed as growth inhibition at 10 uM relative to control. Format: functional. Conditions: read-out: GI. The method, boiled down:
as §2

The test system of test [5] is OVCAR-4. Description: Antitumor activity against human OVCAR-4 cells assessed as growth inhibition at 10 uM relative to control. Type of test: functional. To be noted: read-out: GI. The method, boiled down: as §1
The test system of test [6] is MCF7. Description: Antitumor activity against human MCF7 cells assessed as growth inhibition at 10 uM relative to control. Type of test: functional. To be noted: read-out: GI. The method, boiled down:
as §1

Test [7] deals with HT-29. Briefly: Antitumor activity against human HT-29 cells assessed as growth inhibition at 10 uM relative to control. Type of test: functional. To be noted: read-out: GI. A digest of the protocol: as §1
The subject of test [8] is CAKI-1. Description: Antitumor activity against human CAKI-1 cells assessed as growth inhibition at 10 uM relative to control. Type of test: functional. To be noted: read-out: GI. The method, boiled down:
as §1

Test [9] concerns SK-OV-3. Description: Antitumor activity against human SK-OV-3 cells assessed as growth inhibition at 10 uM relative to control. Type of test: functional. To be noted: read-out: GI. The method, boiled down:
as §2

The subject of test [10] is UACC-257. Description: Antitumor activity against human UACC-257 cells assessed as growth inhibition at 10 uM relative to control. Type of test: functional. To be noted: read-out: GI. A digest of the protocol: as §2
Test [11] has as its system HCT-15. Description: Antitumor activity against human HCT-15 cells assessed as growth inhibition at 10 uM relative to control. Type of test: functional. Conditions: read-out: GI. The method, boiled down:
as §1

Test [12] relates to OVCAR-5. Description: Antitumor activity against human OVCAR-5 cells assessed as growth inhibition at 10 uM relative to control. Type of test: functional. Conditions: read-out: GI. A digest of the protocol:
as §1

Test [13] has as its system TK-10. Description: Antitumor activity against human TK-10 cells assessed as growth inhibition at 10 uM relative to control. Format: functional. Conditions: read-out: GI. The method, boiled down: as §2
The subject of test [14] is SK-MEL-2. Description: Antitumor activity against human SK-MEL-2 cells assessed as growth inhibition at 10 uM relative to control. Format: functional. Conditions: read-out: GI. A digest of the protocol:
as §1

Test [15] relates to SR. Briefly: cells. To be noted: Homo sapiens.

In ChEMBL document CHEMBL5376013, “Design, synthesis and biological evaluation of novel morpholinopyrimidine-5-carbonitrile derivatives as dual PI3K/mTOR inhibitors” (RSC Med Chem, 2024) one finds inhibition of growth and IC50 data, which are given here for eight compounds.

With `N#Cc1c(-c2ccc(Cl)cc2)nc(N/N=C/c2cccc([N+](=O)[O-])c2)nc1N1CCOCC1`, the inhibition of growth at 10 µM was 27.2% in [1]; 14.5% in [2]; 10.6% in test [3]; 27.6% in test [4]; 22.3% in [5]; < 25.6% in test [6]. Besides, the inhibition of growth at 10 µM in test [7] was < 1%; in test [8] it was 28.1%; in [9], 11.1%; in test [10], < 1%; in test [11], 23%; in test [12], 10.2%. Moreover, the inhibition of growth at 10 µM in test [13] is 25.6%; in [14] it was 10.4%.
For `N#Cc1c(-c2ccc(Cl)cc2)nc(N/N=C/c2cccc(F)c2)nc1N1CCOCC1`, the inhibition of growth at 10 µM in test [1] is < 1%; in [2] it was < 1%; in test [3] it was < 1%; in [4], < 1%; in test [5], < 1%; in test [6], < 12.4%. For the same compound, the inhibition of growth at 10 µM in test [7] was 30%; in test [8] it was 13.7%; in [9], < 1%; in [10] it was < 1%; in test [11], 21.3%; in test [12] it was < 1%. The inhibition of growth at 10 µM in test [13] and in test [14] was < 1% throughout.
In the case of `N#Cc1c(-c2ccc(Cl)cc2)nc(N/N=C/c2ccco2)nc1N1CCOCC1`, the inhibition of growth at 10 µM in [1] is 21.1%; in test [2] it was 31.8%; in test [3], 17.9%; in [4], 41.8%; in test [5] it was 54.4%; in [6], < 73.8%. In addition, the inhibition of growth at 10 µM in test [7] was 13%; in test [8], < 1%; in test [9], 50.6%; in test [10] it was < 1%; in test [11], 19.7%; in test [12], 23.1%. Also, the inhibition of growth at 10 µM stood at 37.6% in [13] and 17.7% in [14].
What is called IC50 is the midpoint of a concentration-inhibition curve. Low readings indicate inhibition by little substance, high ones a need for much substance. On to `N#Cc1c(-c2ccc(Cl)cc2)nc(N/N=C/c2ccc[nH]2)nc1N1CCOCC1`, for which the inhibition of growth at 10 µM in [1] is 45.6%; in test [2] it was 63.3%; in [3] it was 59.9%; in test [4], 12%; in test [5], 25.9%; in test [6] it was < 29.3%. Moreover, the inhibition of growth at 10 µM was 33.8% in test [7]; < 1% in test [8]; 15.3% in test [9]; 12.1% in test [10]; 21.1% in test [11]; < 1% in test [12]. Also, the inhibition of growth at 10 µM in test [13] is 36.7%; in test [14] it was < 1%. In test [15], this compound yielded an IC50 of 0.77 µM.
On to `N#Cc1c(-c2ccc(Cl)cc2)nc(N/N=C2/C(=O)Nc3ccc(Cl)cc32)nc1N1CCOCC1`, for which the inhibition of growth at 10 µM was < 1% in test [1]; < 1% in test [2]; < 1% in [3]; < 1% in test [4]; < 1% in test [5]; 1% in test [6]. For the same compound, the inhibition of growth at 10 µM in test [7] is < 1%; in test [8], < 1%; in test [9], < 1%; in test [10], < 1%; in test [11], 1%; in test [12], < 1%. Besides, the inhibition of growth at 10 µM in [13] and in test [14] was < 1% throughout.
On to `N#Cc1c(-c2ccc(Cl)cc2)nc(N/N=C/c2cccc(Br)c2)nc1N1CCOCC1`, for which the inhibition of growth at 10 µM in test [1] is 19.6%; in [2], 13.1%; in test [3] it was < 1%; in test [4], < 1%; in test [5], 12.6%; in test [6], < 27.5%. Also, the inhibition of growth at 10 µM in test [7] is 71%; in test [8] it was 1%; in test [9], < 1%; in [10], 13.5%; in [11] it was 91.6%; in [12], 17.9%. The inhibition of growth at 10 µM in test [13] and in test [14] was < 1% throughout.
In the case of `COc1cc(/C=N/Nc2nc(-c3ccc(Cl)cc3)c(C#N)c(N3CCOCC3)n2)cc(OC)c1OC`, the inhibition of growth at 10 µM in test [1] was 41.4%; in [2], 46.2%; in [3] it was 35.4%; in test [4], 31.7%; in [5], 11.2%; in [6] it was < 35.5%. Besides, the inhibition of growth at 10 µM in [7] is 69.3%; in test [8], < 1%; in [9] it was < 1%; in test [10], < 1%; in test [11], 48%; in test [12] it was 27.9%. The inhibition of growth at 10 µM in [13] is 15.7%; in [14], 20.4%. The compound also came in with an IC50 in test [15] of 0.35 µM.
Regarding `N#Cc1c(-c2ccc(Cl)cc2)nc(N/N=C2/C(=O)Nc3ccc(Br)cc32)nc1N1CCOCC1`, the inhibition of growth at 10 µM in test [1] was < 1%; in [2], < 1%; in [3] it was < 1%; in test [4], < 1%; in [5], < 1%; in [6], 1%. The inhibition of growth at 10 µM was < 1% in test [7]; < 1% in [8]; < 1% in test [9]; < 1% in [10]; 1% in test [11]; < 1% in test [12]. In addition, the inhibition of growth at 10 µM in [13] and in test [14] was < 1% throughout.
